In ChEMBL document CHEMBL1138632, “Identification and structure-activity relationship studies of 3-methylene-2-norbornanone as potent anti-proliferative agents presumably working through p53 mediated apoptosis” (2004) one finds Fold selectivity and CC50 data, which are given here for 25 compounds.

Assay [1] relates to CAKI-1. Kind of assay: Fold selectivity expressed as ratio of LC50 for Caki cells with non-mutant p53 to LC50 for C33A cells with a mutation at Cys 273. It counts as functional, Homo sapiens. Put shortly:
(§1)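 Selectivity is the fold ratio of the Caki-1 (wild-type p53) LC50 to the mutant-p53 line LC50 (C33A or Ramos RA1). LC50s come from the 72 h anti-proliferation assay in RPMI/10% FBS, 0.001–100 range. Values are means of three experiments.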

For assay [2], the system named is CAKI-1. The experiment in a line: Fold selectivity expressed as ratio of LC50 for Caki cells with non-mutant p53 to LC50 for Ramos RA1 cells with a mutation at Asp 254. It counts as functional, Homo sapiens. In a few lines: as §1
Assay [3] relates to CAKI-1. The experiment in a line: Lethal concentration required to kill 50% Caki-1 cells of the human renal carcinoma with non-mutant wt p53. It counts as functional. Conditions: read-out: LC50 (the source's name). Put shortly:
(§2)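 Cells (Caki-1 renal carcinoma with wild-type p53 as negative control; C33A cervical and Ramos RA1 lymphocyte lines with mutant p53) plated sub-confluent at 1 × 10⁵ cells/mL in RPMI with 10% FBS. Compounds added at 0.001–100 for 72 h, with a positive control and a vehicle negative control. LC50 is the concentration killing 50% of cells.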

Assay [4] can be described thus: Lethal concentration required to kill 50% Ramos RA1 cells of the human lymphocyte with a mutation at Asp 254. It counts as functional. Particulars: read-out: LC50 (the source's name). In a few lines: as §2

Some results are limits rather than exact numbers.

Regarding `C=C1C2=NS(=O)(=O)CC23CCC1C3(C)C` (stereo not drawn), the Fold selectivity was 6.36 in the assay with CAKI-1 [1] and 7.57 in the assay with CAKI-1 [2]. The results for the CC50 (with CAKI-1 [3]; in assay [4]) were 15.9 µM and 2.1 µM, respectively.
The like results for `C=C1C(=O)C2CCC1(C)C2(C)C` (stereo not drawn) were, in that order, 1, 1, 609 µM and 609 µM.
With `C=C1Cc2cc(OC)ccc2C1=O`, the results for the Fold selectivity in the assay on CAKI-1 [1] and in the assay on CAKI-1 [2] were 1.45 and 9.53, respectively. Besides, the CC50 in the assay on CAKI-1 [3] is 30.5 µM; in assay [4], 3.2 µM.
The like results for `C=C1C(=O)C2(C(=O)Nc3ccc(OC)cc3)CCC1C2(C)C` (stereo not drawn) were, in that order, 7.11, 7.55, 108 µM and 14.3 µM.
The like results for `C=C1C(=O)C2(C(=O)O)CCC1C2(C)C` (stereo not drawn) were, in that order, 1.15, 1.46, 515 µM and 353 µM.
The like results for `C=C1C(=O)C2(CS(=O)(=O)NCc3ccc(OC)cc3)CCC1C2(C)C` (stereo not drawn) were, in that order, 1.93, 2.72, 190 µM and 69.9 µM.
Turning to `O=C1C2CCN(CC2)C1(CO)CO`, the Fold selectivity in the assay with CAKI-1 [1] is given as 6.4; in the assay with CAKI-1 [2], 9.42. The CC50 with CAKI-1 [3] was found to be 162 µM; in assay [4], 17.2 µM.
In the case of `COc1ccc(/C=C/c2nc(NCCCN(C)C)c3ccccc3n2)cc1`, the Fold selectivity in the assay on CAKI-1 [1] is reported as 0.69; in the assay with CAKI-1 [2] it was 0.65. In addition, the CC50 with CAKI-1 [3] came out at 9.3 µM; in assay [4], 14.3 µM.
The like results for `C=C1CCc2cc(OC)c(OC)cc2C1=O` were, in that order, 0.7, 3.24, 15.9 µM and 4.9 µM.
Turning to `C=C1C(=O)C2(C(=O)NCc3ccc(OC)cc3)CCC1C2(C)C` (stereo not drawn), the Fold selectivity turned out to be 7.31 in the assay with CAKI-1 [1] and 7.55 with CAKI-1 [2]. Also, the values for the CC50 (in the assay on CAKI-1 [3]; in assay [4]) were 120 µM and 15.9 µM, respectively.
For the compound `C=C1C(=O)C2(CS(=O)(=O)NCC(C)C)CCC1C2(C)C` (stereo not drawn), the results for the Fold selectivity with CAKI-1 [1] and in the assay on CAKI-1 [2] were 1.95 and 2.13, respectively. Further, the figures for the CC50 (in the assay on CAKI-1 [3]; in assay [4]) were 334 µM and 157 µM, respectively.
The like results for `C=C1C(=O)C2(CS(=O)(=O)Nc3ccc(OC)cc3)CCC1C2(C)C` (stereo not drawn) were, in that order, 8.51, 8.98, 114 µM and 12.7 µM.
Regarding `C=C1CC2CCC1C2` (stereo not drawn), the CC50 (in the assay on CAKI-1 [3]; in assay [4]) was > 924 µM each time.
As to `C=C1CCc2ccccc2C1=O`, the Fold selectivity worked out at 1.1 in the assay with CAKI-1 [1] and 2.37 with CAKI-1 [2]. Moreover, the CC50 with CAKI-1 [3] stood at 30.6 µM; in assay [4], 12.9 µM.
With `C=C1CCc2cc(OC)ccc2C1=O`, the Fold selectivity in the assay on CAKI-1 [1] is listed as 0.65; in the assay with CAKI-1 [2], 9. Besides, the CC50 was determined as 16.2 µM in the assay on CAKI-1 [3] and 1.8 µM in assay [4].
Turning to `C=C1C(=O)[C@@]2(C)CC[C@H]1C2(C)C`, the Fold selectivity in the assay on CAKI-1 [1] worked out at 3.29; in the assay on CAKI-1 [2], 1. In addition, the CC50 (with CAKI-1 [3]; in assay [4]) was 609 µM each time.
On to `O=C1CC2CCC1C2` (stereo not drawn), for which the CC50 (in the assay on CAKI-1 [3]; in assay [4]) was > 618 µM throughout.
`C=C1C(=O)C2CC1C1CCCC21` (stereo not drawn): the Fold selectivity in the assay on CAKI-1 [1] stood at 10.15; in the assay with CAKI-1 [2], 7.74. For the same compound, the CC50 in the assay with CAKI-1 [3] came to 271 µM; in assay [4], 35 µM.
The like results for `C=C1C(=O)C2(C(=O)OC)CCC1C2(C)C` (stereo not drawn) were, in that order, 1.54, 1.36, 36 µM and 26.4 µM.
In the case of `C=C1C2CCC(C2)C1O` (stereo not drawn), the Fold selectivity is 3.9 with CAKI-1 [1] and 1 with CAKI-1 [2]. The CC50 (with CAKI-1 [3]; in assay [4]) was 805 µM in each case.
Consider `C=C1C(=O)C2CCC1C2` (stereo not drawn), for which the results for the Fold selectivity in the assay on CAKI-1 [1] and with CAKI-1 [2] were 29.7 and 13.16, respectively. Also, the CC50 in the assay on CAKI-1 [3] is 109 µM; in assay [4] it was 8.28 µM.
As to `C=C1C(=O)C2(C(=O)NCC(C)C)CCC1C2(C)C` (stereo not drawn), the Fold selectivity in the assay with CAKI-1 [1] was 8.07; with CAKI-1 [2], 7.95. Besides, the CC50 with CAKI-1 [3] was 171 µM; in assay [4], 21.5 µM.
The like results for `CC(C)=C1CC[C@H](C)CC1=O` were, in that order, 1.83, 1.29, 657 µM and 509 µM.
As for `C=C1/C(=N/O)C2CCC1C2` (stereo not drawn), the CC50 with CAKI-1 [3] was > 728 µM.
Turning to `C=C1CCOC1=O` [TULIPALINE A], the Fold selectivity turned out to be 1.13 with CAKI-1 [1] and 1.41 with CAKI-1 [2]. The CC50 with CAKI-1 [3] is 55.4 µM; in assay [4], 39.3 µM.
